Source: ChEMBL document CHEMBL1157970, “Quercetin as the active principle of Hypericum hircinum exerts a selective inhibitory activity against MAO-A: extraction, biological analysis, and computational study” (J Nat Prod, 2006)
The source made the active and inactive calls. The calls are words filed in the database; no cut-off is given here.

Key:
Mus musculus [1] = test: Increase in duration of immobility in CD1 mouse at 10 mg/kg, ip by forced swimming test relative to carboxy methyl cellulose; type: functional, organism-based; design: dose 10 mg/kg
Procedure, shortened: (§1)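 Male CD1 mice, 25-28 g, n = 10 per group. Two-day protocol: 15-min pretest swim in a cylinder of 25 °C water. After 24 h, a 10-min videotaped test session 60 min after ip injection of drug suspended in 0.5% CMC, given at 0.01 mL/g. Immobility time is compared with naïve and CMC groups by two-way ANOVA and Duncan test, p < 0.05.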

Mus musculus [2] = test: Induction of behavioral effects in CD1 mouse at 1 mg/kg, ip by forced swimming test relative to carboxy methyl cellulose; type: functional, organism-based; design: dose 1 mg/kg; procedure, shortened: as §1
Mus musculus [3] = test: Effect on duration of immobility in CD1 mouse at 10 mg/kg, ip by forced swimming test relative to control; type: functional, organism-based; design: dose 10 mg/kg; procedure, shortened: as §1
Mus musculus [4] = test: Effect on duration of immobility in CD1 mouse at 1 mg/kg, ip by forced swimming test relative to control; type: functional, organism-based; design: dose 1 mg/kg; procedure, shortened: as §1
Mus musculus [5] = test: Induction of behavioral effects in CD1 mouse at 1 mg/kg, ip by forced swimming test relative to control; type: functional, organism-based; design: dose 1 mg/kg; procedure, shortened: as §1
Mus musculus [6] = test: Effect on duration of immobility in CD1 mouse at 10 mg/kg, ip by forced swimming test relative to carboxy methyl cellulose; type: functional, organism-based; design: dose 10 mg/kg; procedure, shortened: as §1
[7] = molecular target: T1, Amine oxidase [flavin-containing] A (Bos taurus, UniProt P21398); test: Inhibition of bovine MAO-A by fluorimetric method
T1 sequence (P21398 whole entry): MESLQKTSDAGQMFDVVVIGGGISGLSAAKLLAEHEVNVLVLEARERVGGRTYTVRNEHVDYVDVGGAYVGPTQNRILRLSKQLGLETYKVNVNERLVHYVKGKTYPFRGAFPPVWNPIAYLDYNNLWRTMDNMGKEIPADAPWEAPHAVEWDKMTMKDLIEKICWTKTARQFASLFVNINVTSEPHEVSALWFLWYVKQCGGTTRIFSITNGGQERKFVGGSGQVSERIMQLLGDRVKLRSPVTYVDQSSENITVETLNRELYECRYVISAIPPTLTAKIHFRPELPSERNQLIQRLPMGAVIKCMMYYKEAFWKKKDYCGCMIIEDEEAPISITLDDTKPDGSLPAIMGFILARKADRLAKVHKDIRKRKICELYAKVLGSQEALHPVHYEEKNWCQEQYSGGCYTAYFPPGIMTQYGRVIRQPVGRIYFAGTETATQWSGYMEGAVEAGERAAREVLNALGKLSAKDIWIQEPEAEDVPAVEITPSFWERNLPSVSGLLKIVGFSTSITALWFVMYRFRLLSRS
Procedure, shortened: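 Beef brain mitochondria (6 mg/mL) in K3PO4 buffer pH 7.4 with kynuramine substrate (four concentrations, 5 μM to 0.1 mM). Preincubated 30 min at 38 °C with 0.5 μM L-deprenyl to isolate MAO-A. Drug in DMSO; incubated 30 min at 38 °C, stopped with HClO4, supernatant into NaOH, read fluorimetrically. Means of three or more experiments run in duplicate.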

Mus musculus [8] = test: Increase in duration of immobility in CD1 mouse at 1 mg/kg, ip by forced swimming test relative to control; type: functional, organism-based; design: dose 1 mg/kg; procedure, shortened: as §1
Mus musculus [9] = test: Induction of behavioral effects in CD1 mouse at 10 mg/kg, ip by forced swimming test relative to control; type: functional, organism-based; design: dose 10 mg/kg; procedure, shortened: as §1
Mus musculus [10] = test: Induction of behavioral effects in CD1 mouse at 10 mg/kg, ip by forced swimming test relative to carboxy methyl cellulose; type: functional, organism-based; design: dose 10 mg/kg; procedure, shortened: as §1
Mus musculus [11] = test: Increase in duration of immobility in CD1 mouse at 10 mg/kg, ip by forced swimming test relative to control; type: functional, organism-based; design: dose 10 mg/kg; procedure, shortened: as §1
Mus musculus [12] = test: Effect on duration of immobility in CD1 mouse at 1 mg/kg, ip by forced swimming test relative to carboxy methyl cellulose; type: functional, organism-based; design: dose 1 mg/kg; procedure, shortened: as §1
[13] = molecular target: T2, Amine oxidase [flavin-containing] B (Bos taurus, UniProt P56560); test: Inhibition of bovine MAO-B by fluorimetric method
T2 sequence (P56560 whole entry): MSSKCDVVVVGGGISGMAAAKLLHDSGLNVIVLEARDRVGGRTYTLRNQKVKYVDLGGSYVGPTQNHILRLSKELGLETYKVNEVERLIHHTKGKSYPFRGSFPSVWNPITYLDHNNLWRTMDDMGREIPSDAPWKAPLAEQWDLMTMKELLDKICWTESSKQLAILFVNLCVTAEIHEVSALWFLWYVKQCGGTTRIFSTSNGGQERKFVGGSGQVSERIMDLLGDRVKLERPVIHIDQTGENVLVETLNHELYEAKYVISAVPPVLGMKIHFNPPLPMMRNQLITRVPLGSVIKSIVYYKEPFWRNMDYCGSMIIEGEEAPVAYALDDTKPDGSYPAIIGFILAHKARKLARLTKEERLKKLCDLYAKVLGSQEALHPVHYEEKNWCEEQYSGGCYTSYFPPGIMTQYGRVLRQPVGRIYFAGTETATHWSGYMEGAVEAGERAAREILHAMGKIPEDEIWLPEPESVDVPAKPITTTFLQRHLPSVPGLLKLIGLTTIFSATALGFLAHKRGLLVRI
Procedure, shortened: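 Bovine brain mitochondria (6 mg/mL) in 0.25 M potassium phosphate buffer pH 7.4; preincubated 30 min at 38 °C with 0.05 μM clorgyline to isolate MAO-B. Kynuramine substrate at four levels, 5 μM to 0.1 mM; inhibitor added from DMSO; 30 min at 38 °C, stopped with HClO4, centrifuged, supernatant into 0.1 N NaOH, fluorimetric read-out. Means of ≥3 experiments in duplicate.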

Mus musculus [14] = test: Increase in duration of immobility in CD1 mouse at 1 mg/kg, ip by forced swimming test relative to carboxy methyl cellulose; type: functional, organism-based; design: dose 1 mg/kg; procedure, shortened: as §1

`O=c1c(O)c(-c2ccc(O)c(O)c2)oc2cc(O)cc(O)c12` [QUERCETIN] was tested, and the Activity (Mus musculus [1]) was “Active”, the Activity (Mus musculus [2]) was “inactive” and the Activity (Mus musculus [3]) was “inactive”. For the same compound, the Activity (Mus musculus [4]) was “inactive”, the Activity (Mus musculus [5]) was “inactive” and the Activity (Mus musculus [6]) was “inactive”. For the same compound, the IC50 [7] was 0.01 µM, the Activity (Mus musculus [8]) was “Active” and the Activity (Mus musculus [9]) was “inactive”. The Activity (Mus musculus [10]) was “inactive”, the Activity (Mus musculus [11]) was “Active” and the Activity (Mus musculus [12]) was “inactive”. For the same compound, the IC50 [13] was 20 µM and the Activity (Mus musculus [14]) was “Active”.
